Assay results collected from several papers.
Compare with care: the assays were run in different laboratories.
CDK4 with cyclin D1: Cyclin-dependent kinase 4, with cyclin D1 (CDK4, Homo sapiens, UniProt P11802)
CDK4 with cyclin D3: Cyclin-dependent kinase 4, with cyclin D3 (CDK4, Homo sapiens, UniProt P11802)
CDK4: Cyclin-dependent kinase 4 (CDK4, Homo sapiens, UniProt P11802)

Structure (SMILES) | target | effect on | action | method | concentration | measurement | value
CN(C)c1nccc(-c2cnn3ncccc23)n1 | CDK4 with cyclin D1 | binding |  |  | 1 µM | remaining binding | 100%
Cc1cc(NC(=O)c2cccc3cc(-c4cccc5[nH]nc(N)c45)ccc23)ccc1F | CDK4 with cyclin D3 | enzyme activity | inhibitor |  | 0.1 µM | activity vs control | 89%
CCC(=N\O)/C(C)=C/c1ccc(F)cc1 | CDK4 with cyclin D3 | cell-free assay |  | competition with immobilised ligand | 1 µM | remaining binding | 74%
Oc1cccc(-c2nc(N3CCOCC3)c3oc4ncccc4c3n2)c1 | CDK4 with cyclin D3 | cell-free assay |  |  | 0.5 µM | remaining signal | 92.5%
N[C@H]1CCN(c2nccc(-c3cnn4ncccc34)n2)C1 | CDK4 with cyclin D1 | binding |  |  | 1 µM | remaining binding | 100%
COc1ccc(OC)c2c(=S)c3ccccc3[nH]c12 | CDK4 with cyclin D3 | cell-free assay |  |  | 0.5 µM | remaining signal | 95.5%
COc1ccc(C(=O)[C@H]2Cc3c(cc([N+](=O)[O-])cc3[N+](=O)[O-])[C@@H](O)[C@@]23C(=O)Nc2ccccc23)cc1 | CDK4 | cell-free assay | inhibitor | TR-FRET | 1 µM | inhibition | 39.3%
Nc1nc(Nc2ccc(S(N)(=O)=O)cc2)sc1C(=O)c1ccccc1[N+](=O)[O-] | CDK4 | enzyme activity | inhibitor |  | 0.1 µM | inhibition | 87%
O=C(c1ccccc1)[C@H]1Cc2c(cc([N+](=O)[O-])cc2[N+](=O)[O-])[C@H](O)[C@]12C(=O)Nc1ccccc12 | CDK4 | cell-free assay | inhibitor | TR-FRET | 1 µM | inhibition | 30.8%
O=C1NC(=O)c2cc(Nc3ccc(F)cc3)c(Nc3ccc(F)cc3)cc21 | CDK4 with cyclin D1 | cell-free assay |  |  | 0.5 µM | remaining signal | 101%
Cc1nccc(COC(=O)N2C[C@@H]3[C@@H](CNC(=O)c4ccc5[nH]nnc5c4)[C@@H]3C2)n1 | CDK4 with cyclin D1 | cell-free assay |  | competition with immobilised ligand | 1 µM | remaining binding | 90%
CN(c1nccc(-c2cnn3ncccc23)n1)C1CC1 | CDK4 with cyclin D1 | binding |  |  | 1 µM | remaining binding | 100%
O=C(c1ccc(Br)cc1)[C@H]1Cc2c(cc([N+](=O)[O-])cc2[N+](=O)[O-])[C@@H](O)[C@@]12C(=O)Nc1ccccc12 | CDK4 | cell-free assay | inhibitor | TR-FRET | 1 µM | inhibition | 29.5%
COc1cc(Cl)c(C(=O)N[C@@H](CN[C@H]2CC[C@@H](N)CC2)Cc2ccc(C#N)cc2)cc1-c1ccc(CN[C@H](C)c2ccc(C)cc2)o1 | CDK4 with cyclin D3 | enzyme activity | inhibitor |  | 1 µM | remaining activity | 103%
CS(=O)(=O)c1cc(C2(NC(=O)c3cncc4c3cnn4-c3ccc(F)cc3)CC2)ccn1 | CDK4 with cyclin D3 | cell-free assay |  | competition with immobilised ligand | 1 µM | remaining binding | 100%
O=C(c1ccc(F)cc1)[C@H]1Cc2c(cc([N+](=O)[O-])cc2[N+](=O)[O-])[C@@H](O)[C@@]12C(=O)Nc1ccccc12 | CDK4 | cell-free assay | inhibitor | TR-FRET | 1 µM | inhibition | 48.2%
CN(C)c1nccc(-c2cnc3ncccn23)n1 | CDK4 with cyclin D1 | binding |  |  | 1 µM | remaining binding | 51%
CC(C)(C)c1nc2c(s1)c1nc(N)ncc1c1ccc(NS(=O)(=O)c3c(F)cccc3F)c(F)c12 | CDK4 with cyclin D3 | enzyme activity | inhibitor | radiometric | 1 µM | remaining activity | 100%
CC(C)(O)[C@H]1CC[C@H](Nc2ccc3ncc(-c4cccc(C(F)(F)F)c4)n3n2)CC1 | CDK4 with cyclin D3 | enzyme activity | inhibitor |  | 1 µM | remaining activity | 106%
COc1ccc2cc(OCC3(C(=O)O)CN(C(=O)c4ccc(F)cc4)C3)ccc2c1 | CDK4 with cyclin D3 | cell-free assay |  | competition with immobilised ligand | 1 µM | remaining binding | 100%

Structure (SMILES) | target | effect on | action | method | concentration | measurement | value
C[C@H]1CCN(c2nccc(-c3cnn4ncccc34)n2)C1 | CDK4 with cyclin D1 | binding |  |  | 1 µM | remaining binding | 80%
Nc1ncnc2occ(-c3ccc(NC(=O)Nc4cc(C(F)(F)F)ccc4F)cc3)c12 | CDK4 | cell-free assay | inhibitor |  | 20 µM | remaining signal | 29%
N#CCCc1ccc2c(c1)-c1[nH]c3ccc([N+](=O)[O-])cc3c1CC(=O)N2 | CDK4 with cyclin D1 | cell-free assay |  |  | 0.5 µM | remaining signal | 11.8%
O=C(c1ccccc1F)[C@H]1Cc2c(cc([N+](=O)[O-])cc2[N+](=O)[O-])[C@H](O)[C@]12C(=O)Nc1ccccc12 | CDK4 | cell-free assay | inhibitor | TR-FRET | 1 µM | inhibition | 29.3%
O=C(Nc1cnn(-c2csc(C(=O)NC3COC3)c2)c1)Nc1c(F)cccc1Cl | CDK4 with cyclin D3 | enzyme activity | inhibitor |  | 5 µM | remaining activity | 79.4%
O=C(c1ccc(Cl)c(Cl)c1)[C@H]1Cc2c(cc([N+](=O)[O-])cc2[N+](=O)[O-])[C@H](O)[C@]12C(=O)Nc1ccccc12 | CDK4 | cell-free assay | inhibitor | TR-FRET | 1 µM | inhibition | 18.5%
Cc1sc(C(=O)NC2COC2)cc1-n1cc(NC(=O)Nc2c(F)cccc2Cl)cn1 | CDK4 with cyclin D3 | enzyme activity | inhibitor |  | 10 µM | remaining activity | 96.5%
CC1CCCN1c1nccc(-c2cnn3ncccc23)n1 (stereo not shown) | CDK4 with cyclin D1 | binding |  |  | 1 µM | remaining binding | 100%
O=C(O)[C@@H]1[C@@H](Cn2nnc3ccccc3c2=O)CC[C@H]1C(=O)c1ccc(OCCC2CCOCC2)cc1 | CDK4 with cyclin D3 | cell-free assay |  | competition with immobilised ligand | 1 µM | remaining binding | 83%
F[C@@H]1CCN(c2nccc(-c3cnn4ncccc34)n2)C1 | CDK4 with cyclin D1 | binding |  |  | 1 µM | remaining binding | 100%
COc1cc2c(cc1OC)-c1[nH]nc(Nc3cccc(F)c3)c1C2 | CDK4 with cyclin D3 | cell-free assay |  |  | 0.5 µM | remaining signal | 95.4%
O=C(Nc1cnn(-c2csc(C(=O)NC3COC3)c2)c1)Nc1ccccc1Cl | CDK4 with cyclin D1 | enzyme activity | inhibitor |  | 5 µM | remaining activity | 92.2%
Cc1c(NC(=O)c2cc(C(N)=O)nc3cc(F)ccc23)c(C(F)(F)F)nn1Cc1ccc(C#N)cc1 | CDK4 with cyclin D3 | cell-free assay |  | competition with immobilised ligand | 1 µM | remaining binding | 81%
CN(CCCC(F)(F)F)c1nccc(-c2cnn3ncccc23)n1 | CDK4 | binding |  |  | 1 µM | remaining binding | 100%
C[C@@H]1CCN(C(=O)CC#N)C[C@@H]1N(C)c1ncnc2[nH]ccc12 | CDK4 with cyclin D3 | cell-free assay | inhibitor |  | 0.5 µM | remaining signal | 99.9%
CN1CC(Oc2cnc(C#N)cc2-c2ccn3nc(NC(=O)C4CC4)cc3c2)C1 | CDK4 with cyclin D3 | enzyme activity | inhibitor |  | 1 µM | inhibition | -9%
CCN(CC)CCNC(=O)c1c(C)[nH]c(/C=C2\C(=O)Nc3ccc(F)cc32)c1C | CDK4 with cyclin D1 | cell-free assay |  |  | 0.5 µM | remaining signal | 81%
COc1cc(-c2cn(C3CCc4c(F)cccc4N(CC(F)(F)F)C3=O)nn2)ccc1-n1cnc(C)c1 (stereo not shown) | CDK4 with cyclin D3 | cell-free assay |  | competition with immobilised ligand | 1 µM | remaining binding | 100%
O=C1Nc2ccc(Cl)cc2C1=Cc1cc(Cl)c(O)c(Cl)c1 | CDK4 with cyclin D3 | cell-free assay |  |  | 0.5 µM | remaining signal | 94.8%
CO[C@@H](C)c1c(Nc2ccc([C@@H](N(C)C(=O)C3CCS(=O)(=O)CC3)C(F)(F)F)cc2)cnc2cc(Cl)nn12 | CDK4 with cyclin D1 | cell-free assay |  | competition with immobilised ligand | 1 µM | remaining binding | 100%
